# Source: PubChem BioAssay (several laboratories)
# FLuc inhib CS = firefly luciferase enzyme inhibitors, primary screen, artefact control for luciferase-based inhibitor screens, biochemical, luminescence, ATPLite; 10 min; inhibition, % at 10 µM; AID 1006, 2008; Luciferin 4-monooxygenase (Photinus pyralis), P08659; 200,000 tested, 1.5% active;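 active = inhibition above about 50% when tested at 10 µM, limit read from the data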
# Target sequence (P08659 whole entry, looked up): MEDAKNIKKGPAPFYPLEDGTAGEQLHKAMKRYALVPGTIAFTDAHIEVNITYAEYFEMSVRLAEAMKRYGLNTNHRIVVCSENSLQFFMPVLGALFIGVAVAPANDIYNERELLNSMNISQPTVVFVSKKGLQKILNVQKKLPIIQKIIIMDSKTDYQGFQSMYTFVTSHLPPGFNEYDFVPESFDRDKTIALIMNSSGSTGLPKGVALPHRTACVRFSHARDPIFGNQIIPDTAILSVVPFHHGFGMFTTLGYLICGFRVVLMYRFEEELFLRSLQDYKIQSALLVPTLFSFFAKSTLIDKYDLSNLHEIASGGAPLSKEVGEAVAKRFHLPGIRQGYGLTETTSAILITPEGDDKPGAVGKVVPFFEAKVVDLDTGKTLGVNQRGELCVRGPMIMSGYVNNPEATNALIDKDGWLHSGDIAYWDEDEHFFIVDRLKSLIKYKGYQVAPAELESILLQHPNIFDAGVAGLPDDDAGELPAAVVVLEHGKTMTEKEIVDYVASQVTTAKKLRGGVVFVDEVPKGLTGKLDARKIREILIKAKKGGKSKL
# C8 TRAIL sens = viability loss with TRAIL in NB7+C8 cells, primary screen, TRAIL sensitizer project, cell-based, ATPlite luminescence. AID 624354, 2012. inhibition (viability loss, TRAIL sensitization), % at 10 µM. 360,000 tested, 1% active;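 active = compounds causing at least 50% loss of cell viability in the single-dose screen, relative to plate controls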
# PPC-1+TRAIL kill = compounds killing PPC-1 cancer cells with TRAIL present, primary screen, TRAIL potentiator project, ATPLite luminescence, uHTS; PPC-1 cells + TRAIL, ATPLite viability luminescence; cell killing (% activity), % at 4 µM or 5 µM; 220,000 tested, 0.41% active;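 active = cell killing above 50% in the first pass at 4 µM, then a duplicate retest at 5 µM averaging 50% or more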
# STAT3 blocker = IL-6 driven STAT3 reporter inhibitors, primary screen, U3A cells, luciferase, luminescence, MLSCN library; IL-6 STAT3-luciferase reporter; host cell line lacks STAT1; inhibition, % at 5.5 µM; 190,000 tested, 0.89% active; AID 862, 2007;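 active = inhibition above the mean inhibition across all screened compounds plus 3 SD, cut at about 44% in these data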
# HSP90 inh = HSP90 inhibitors, primary screen, cell lysate, luminescence | Heat shock protein HSP 90 (rabbit reticulocyte lysate; luciferase refolding) | Rabbit reticulocyte lysate, luciferase refolding luminescence, 3 h | inhibition, % at 5.6 µM | 290,000 tested, 0.91% active;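 active = inhibition above the screen-wide mean plus 3 SD, computed separately per campaign, cut at about 16% in these data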;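 note: inhibitors lower the luminescence because luciferase stays unfolded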
# FLuc act counter = FLuc activators, initial screening, artefact control for FLuc-dependent activation tests, biochemical, ATPlite luminescence; Luciferin 4-monooxygenase (Photinus pyralis), P08659; ATPlite luciferase biochemical, 10 min; 0 = ATP-free wells, 1 = DMSO control; activation factor at 10 µM; 200,000 tested, under 10 active;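 active = luciferase activation factor, scaled between plate controls, of at least 2 with compound at 10 µM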
#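 Assay system: Luciferase/luciferin detection reagent, cell-free biochemical luciferase assay / Read-out: luciferase activation / Benchmarks: No-ATP low control, compound-free enzyme-plus-ATP high control / Medium: PBS buffer for ATP / Detection: luminescence measurement of luciferase light output / Schedule: 10 min at ambient temperature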
# PPC-1 tox = cytotoxicity in PPC-1 cells, confirmation, cytotoxicity control for TRAIL apoptosis potentiator project, cell-based, ATP content luminescence | PPC-1 viability, ATPlite luminescence, overnight | 1,200 tested, 50% active | shares compounds with PPC-1+TRAIL kill | cytotoxicity, % at 5 µM | AID 1447, 2008;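 active = reconfirmed compounds whose average cytotoxicity reaches 50% or more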
# A number is an active result; - = inactive; . = no result shown. Hits are enriched below; roughly 2.2% of the tested compounds scored in any of these assays.
SMILES,FLuc inhib CS,C8 TRAIL sens,PPC-1+TRAIL kill,STAT3 blocker,HSP90 inh,FLuc act counter,PPC-1 tox
CC(C)[C@@H](CO)NC(=O)c1ccc2c3n(nc2c1)-c1ccccc1CO3,.,71.1,71.5,.,.,.,68.9
CCOc1cc(C(=O)OCC(=O)c2c[nH]c3ccccc23)ccc1OCC(=O)N1CCOCC1,-,-,-,-,-,-,-
CC(C)CCN1C(=O)c2ccc(C(=O)NCC3CCCO3)cc2C1=O (stereo unspecified),-,-,-,-,-,-,.
CCOC(=O)C1=C(CSc2nc(-c3ccncc3)ccc2C#N)OC(N)=C(C#N)C1c1ccc(OC)cc1 (stereo unspecified),-,-,-,-,-,-,-
COc1ccccc1C1C(C#N)=C(N)N(c2cccnc2)C2=C1C(=O)CC(C)(C)C2 (stereo unspecified),-,-,-,-,-,-,.
CCC1CCc2c(sc(NC(=O)CSc3nc(-c4ccco4)cc(C(F)(F)F)n3)c2C#N)C1 (stereo unspecified),-,-,-,-,-,-,-
CC1(C)CC(=O)c2sc(NC(=O)c3ccccc3)nc2C1,88,.,52,-,-,-,52
COc1ccc(N=CC2=C(O)c3ccccc3C2=O)c(OC)c1,95,92,82,99,33,-,85
O=C1c2c(-c3ccc(Br)cc3)noc2CCN1Cc1cn(-c2ccc(Cl)cc2)nn1,.,-,.,.,.,.,.
Cc1ccnc(NS(=O)(=O)c2ccc(NC(=O)c3cccc(Cl)c3)cc2)n1,.,-,.,.,.,.,.
COCc1nnc(NC(=O)c2sc3ccccc3c2Cl)s1,63,-,-,-,-,-,-
CC(C)NC(=O)c1ccc2c3n(nc2c1)-c1ccccc1CO3,.,90.6,90.1,.,.,.,90.5
Cc1cc(/C=N/NC(=O)c2cccc(N(C)C)c2)c(C)n1-c1cc(C(=O)O)cc(C(=O)O)c1,-,-,-,-,-,-,.
COc1ccc(/C=C/C(=O)c2ccc(OC)cc2OC)cc1,-,-,-,.,-,-,.
Cc1noc(C)c1NC(=O)N(C)C[C@H]1Oc2ccc(NS(=O)(=O)c3ccc(F)cc3)cc2C(=O)N([C@H](C)CO)C[C@@H]1C,.,-,.,.,.,.,.
CCOC(=O)C1C(=O)NCC2CCCC21 (stereo unspecified),-,-,-,-,-,-,-
Cc1ccc2nc(-c3ccc(NC(=O)COC(=O)c4cncc(Br)c4)cc3)sc2c1,-,70.3,50.2,-,-,-,-
Cc1cnc(NC(=O)C2(c3ccccc3)CC2)s1,-,-,-,-,-,-,.
CC(=O)NC12CC3CC(C1)CC(C(=O)OCC(=O)c1cc(C)n(C)c1C)(C3)C2,.,-,.,.,.,.,.
COc1cccc(C(=O)O/N=C(\N)c2ccncc2)c1OC,-,-,-,-,-,-,.
CCOc1ccc(CN2C(=O)CC(=O)N(S(=O)(=O)c3ccc(OCC)cc3)C2=O)cc1,.,-,-,.,-,.,.
COc1ccc(C2N(C(=O)c3ccccc3)CCN2C(=O)c2ccccc2)cc1,-,-,-,-,-,-,-
CCOc1cc(CNC(C)(C)C)ccc1OCC(=O)Nc1cccc(C(F)(F)F)c1,-,-,-,-,-,-,.
COc1ccc(Cc2nnc(NC(=O)c3ccccc3C)s2)cc1,.,-,.,.,-,.,.
Cc1cccc(N2C(=S)NC3c4ccccc4OC2(C)C3C(=O)N(C)C)c1 (stereo unspecified),-,-,-,-,-,-,-
SMILES,FLuc inhib CS,C8 TRAIL sens,PPC-1+TRAIL kill,STAT3 blocker,HSP90 inh,FLuc act counter,PPC-1 tox
O=C(NNc1c2ccccc2nc2ccccc12)c1ccccc1O,-,-,-,-,-,-,.
CC1=NN(c2nc3ccccc3[nH]2)C(=O)/C1=C/N(C)C,94,88,79,-,-,-,79
Cc1ccc(OCC(=O)O/N=C(\N)c2ccccn2)cc1,-,-,-,-,-,-,.
CCc1ccc(-c2ccc(SCC(=O)Nc3nnc(C)s3)nn2)cc1,85.2,75.5,73.6,-,-,-,70.9
Oc1c(N=Nc2ccccn2)ccc2ccccc12,91,74,82,-,-,-,80
Cc1nc2ccc(C(=O)N3CCCC(CO)(Cc4ccc(F)cc4F)C3)cc2nc1C (stereo unspecified),.,-,.,.,-,.,.
COc1cc(OC)cc(C(=O)c2c(C)c(C#N)c3ccccn23)c1,.,-,.,.,-,.,.
O=C(Nc1ccc(Cl)c(C(F)(F)F)c1)c1ccncc1,-,-,.,-,-,-,.
C/C(=N\NC(=O)COc1ccc(C(C)(C)C)cc1)c1cc2ccccc2o1,94,84,77,-,-,-,77
CCNC(=S)N/N=C/c1cc(C)ccc1C,-,-,-,-,-,-,.
O=c1c2ccccc2nc2n1CCC2,-,-,-,-,-,-,.
O=C(/C=C\c1ccc(-c2cccc([N+](=O)[O-])c2)o1)N1CCOCC1,-,-,-,-,-,-,.
O=C(O)c1cc(Cl)ccc1NC(=O)C1CCCO1 (stereo unspecified),-,-,-,-,-,-,-
CC1CC(=O)Nc2ccccc2N1C(=O)Nc1ccc(F)cc1 (stereo unspecified),.,-,-,.,-,.,-
CCOc1ccc(-c2cc(C(=O)NCc3ccccc3)[nH]n2)c(C)c1,.,-,.,.,.,.,.
CCOC(=O)C(=O)N1CCC(C(=O)OCC)CC1,.,-,-,.,-,.,.
O=C(N/N=C/C(Cl)=C/c1ccccc1)c1ccncc1,-,-,-,-,-,-,.
Cc1ccc(N/N=C/c2ccc3c(c2)OCCO3)cc1Cl,-,-,-,-,-,-,.
CSCC(C)N1CCC(CCC(=O)NC2CC2)CC1 (stereo unspecified),.,-,.,.,-,.,.
COc1cccc(OC)c1CNC(=O)C1CCC(=O)N(CC2CCCCC2)C1 (stereo unspecified),.,-,.,.,-,.,.
CCOC(=O)c1[nH]c2ccc(F)cc2c1NC(=O)C1=COCCO1,-,-,-,-,-,-,-
Cc1c(-c2ccccc2)n(O)c(-c2ccc(N(C)C)cc2)[n+]1[O-],.,-,.,.,.,.,.
CCS/C(N)=N/N=C/c1cc(C)ccc1O,90,72,62,-,-,-,64
O=C(CN1C(=O)c2ccccc2C1=O)NC(Cc1ccccc1)C(=O)O (stereo unspecified),.,-,.,.,.,.,.
CC(=O)N=c1sc2ccccc2n1C,-,-,-,-,-,-,.
c1cncc(-c2nc3cc4ccccc4cc3[nH]2)c1,82,66,61,-,-,-,66
